Compound activity deposited in PubChem BioAssay by The Scripps Research Institute Molecular Screening Center.
procasp3 activ = activates human procaspase-3; recombinant procaspase-3 D3A, Ac-DEVD-pNA absorbance 405 nm; activation, % at 8.5 µM; 330,000 tested, 0.11% active; AID 463141;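 active means activation above the mean of all tested compounds plus 3 SD, cut at about 21% in these data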;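 further: 0% = DMSO alone and 100% = DMSO wells spiked with extra 5 µM PC-3 D3A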
Target sequence (P42574 whole entry D9A/D28A/D175A): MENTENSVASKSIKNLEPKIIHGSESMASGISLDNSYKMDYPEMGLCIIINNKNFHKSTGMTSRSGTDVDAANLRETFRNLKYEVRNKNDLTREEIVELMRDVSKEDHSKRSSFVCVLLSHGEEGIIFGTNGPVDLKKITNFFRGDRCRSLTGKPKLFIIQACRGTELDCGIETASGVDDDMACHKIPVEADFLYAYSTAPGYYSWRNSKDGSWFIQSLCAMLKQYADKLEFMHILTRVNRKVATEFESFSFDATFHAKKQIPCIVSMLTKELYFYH
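System: Procaspase-3 D3A mutant. Medium: Zinc-free 300 mM NaCl, 50 mM HEPES, 0.01% Triton X-100. Schedule: 1 h preincubation plus 2 h reaction at 25 °C. Measured by: 405 nm absorbance of p-nitroaniline, reads at 0 and 120 min. Read-out: percent activation relative to control range.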
IDE inh = inhibits human insulin-degrading enzyme in HEK cells. AID 434962. FAbetaB cleavage, fluorescence polarization. inhibition, % at 5.59 µM. 320,000 tested, 0.41% active. P14735;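 active means percent inhibition above the average of all tested compounds plus 3 SD, set per screening campaign, cut at about 16% in these data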;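 further: IDE supplied by intact live HEK cells; FP after avidin binding of uncleaved biotin substrate so inhibition keeps polarization high; 0% = DMSO wells and 100% = 60 µM reference IDE inhibitor Ii1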
TPT1 inhibitor = blocks Candida albicans tRNA 2'-phosphotransferase | recombinant caTPT1, FP RNA substrate dephosphorylation | inhibition, % at 5 µM | 300,000 tested, 0.81% active;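 active means inhibition above the mean of all tested compounds plus 3 SD, set per screening campaign, cut at about 24% in these data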;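 further: plate controls were DMSO alone for no effect and ferristatin control at 100 nM for full effect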
proCasp7 act = counter-screen for procaspase-3 activators: activators of human procaspase-7. activation, % at 8.5 µM. recombinant procaspase-7, Ac-DEVD-pNA absorbance 405 nm; D23A/D198A/D206A triple mutant, cannot self-cleave; scale: DMSO 0, 5 µM enzyme 100. P55210. 330,000 tested, 0.093% active;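 active means percent activation above the screen-wide mean plus 3 SD, cut at about 25% in these data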
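Assay system – Uncleavable procaspase-7 mutant enzyme · Quantity – 2 µM procaspase-7 mutant as dispensed · Times – 1 h preincubation, 2 h reaction · Dosing – single nominal 8.5 µM compound dose, 0.8% DMSO final · Buffer or medium – Zinc-free 50 mM HEPES buffer, pH 7.4, with NaCl and Triton X-100 · Detection – Epi-absorbance of released pNA at 405 nm, two timepoints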
IDE act = activators of human insulin-degrading enzyme in cells. P14735. HEK cells, FAbeta-B cleavage, fluorescence polarization; 0% vehicle, 100% cell-free pure enzyme wells. activation, % at 5.96 µM. 340,000 tested, 0.073% active. AID 493087;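 active means activation above the mean of all tested compounds plus 3 SD, set per screening campaign, cut at about 17% in these data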
TPT1 inh confirm = TPT1 (C. albicans) inhibition, confirmation; recombinant caTPT1, fluorescence polarization, RNase T1 coupled; shares compounds with TPT1 inhibitor; 2,400 tested, 74% active; inhibition, % at 5 µM;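 active means inhibition above the primary screen limit, the mean inhibition of all tested compounds plus 3 SD, cut at about 25% in these data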
RNase T1 counter = RNase T1 inhibition in TPT1 counter-screen | RNase T1 cleavage, fluorescence polarization, 1536-well | 2,400 tested, 83% active | inhibition, % at 5 µM | shares compounds with TPT1 inhibitor;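 active means inhibition above the solvent-only control well mean plus 3 SD, limit set per screening run, cut at about 23% in these data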;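 further: plate controls were DMSO wells with enzyme for no effect and wells without RNase T1 for full effect; inhibitors block cleavage so intact labeled substrate keeps polarization high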
Target sequence (P00651 whole entry, looked up): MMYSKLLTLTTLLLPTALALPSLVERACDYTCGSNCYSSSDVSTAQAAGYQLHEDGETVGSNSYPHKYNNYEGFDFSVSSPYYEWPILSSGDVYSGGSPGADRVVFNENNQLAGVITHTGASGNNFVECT
Starred values were filed as active, the others as inactive; x = not tested or not shown; + = active, no number. Hits are enriched below; roughly 1.2% of the tested compounds scored in any of these assays.

SMILES | procasp3 activ | IDE inh | TPT1 inhibitor | proCasp7 act | IDE act | TPT1 inh confirm | RNase T1 counter
CCc1ccc(C2C(C#N)=C(N)OC3=C2C(=O)CCC3)s1 (stereo not drawn) | -7 | 2 | -3 | -2 | 2 | x | x
CC(/C=C/c1ccc(N(C)C)cc1)=N\N=C(/N)SC1CC(=O)N(c2ccc(C(=O)O)cc2)C1=O (stereo not drawn) | 1 | 9 | 26* | -6 | 2 | 28* | 43*
COc1ccccc1OCC(=O)Nc1ccc(-c2nnc(-c3ccco3)o2)cc1 | 0 | 3 | 1 | 11 | 9 | x | x
CC(=O)Nc1ccc(/C=C2\Sc3ccccc3C2=O)cc1 | 0 | 2 | 35* | 7 | -4 | 41* | 46*
O=C1N=C(N2CCOCC2)S/C1=C/c1ccc(-c2ccc(F)cc2)o1 | -14 | 1 | 11 | -12 | -5 | x | x
COc1cc(-c2cc3nc4ccccc4n3c(N)c2C#N)cc(OC)c1OC | -8 | 8 | -3 | 2 | 6 | x | x
COc1ccc(S(=O)(=O)N2CCC(C(=O)Oc3ccc(C)cc3)CC2)cc1OC | -6 | 5 | -3 | 5 | -1 | x | x
Cn1c(-c2c(N)n(CCc3ccccc3)c3nc4ccccc4nc23)nc2ccccc21 | -13 | 2 | 38* | -33 | -1 | 48* | 60*
CCOc1cc(/C=N\Nc2ccc([N+](=O)[O-])cc2)ccc1OCC(=O)Nc1ccc(C)c(C)c1 | -15 | 3 | 46* | -2 | 3 | 30* | 35*
CCc1ccc(/C=C/c2c[nH]c3ccccc23)[n+](CC)c1 | -3 | 8 | 31* | -2 | -7 | 29* | 38*
COc1ccc(OC)c(/C=C/C(=O)N2CCN(S(=O)(=O)c3cc(C)ccc3C)CC2)c1 | 1 | 0 | x | 12 | -4 | x | x
CCOC(=O)NC(=O)/C(C#N)=C/c1ccc(N(C)C)cc1 | -9 | 2 | 99* | -11 | x | 115* | 125*
Cc1ccc(O)c(C(=O)c2cc(C#N)c(=O)n(CC3CCCO3)c2)c1 (stereo not drawn) | 2 | 0 | 2 | 5 | 5 | x | x
Cc1cccc(OS(=O)(=O)NC(=O)OCC2CCCN3CCCCC23)c1 (stereo not drawn) | 9 | 2 | 4 | 2 | 9 | x | x
Cc1ccc(S(=O)(=O)Nc2ccc(O)c3ccccc23)c(C)c1 | x | x | x | x | 0 | x | x
Nc1c(C(=O)N/N=C/c2ccccc2Cl)oc2nc(-c3ccccc3)cc(-c3ccco3)c12 | 3 | 12 | 72* | 1 | x | 92* | 95*
Cc1cc(C)c2nc(Cl)c(Cl)nc2c1 | -9 | 1 | 3 | 2 | 6 | x | x
Cc1ccc2cc(CCNS(=O)(=O)c3ccc(F)cc3)c(=O)[nH]c2c1C | 4 | 2 | -1 | -5 | 1 | x | x
O=C(Nc1nccs1)c1ccc(N2C(=O)C3CCCCC3C2=O)cc1 (stereo not drawn) | 3 | 4 | 65* | 7 | 1 | 5 | 11
CCOC(=O)CSc1nnc(NC(=O)c2cccc([N+](=O)[O-])c2C)s1 | -1 | 2 | -4 | 3 | 2 | x | x
CCOC(=O)c1nn(-c2ccc(Cl)cc2Cl)c(=N)c(C#N)c1C | -2 | 5 | 95* | -1 | x | 81* | 87*
CN=C1S/C(=C\c2ccc(N3CCCC3)c(F)c2)C(=O)N1C | -24 | -2 | 30* | -36 | 2 | 52* | 66*
CCOC(=O)c1cc(C#N)c(SCC(N)=O)[nH]c1=O | -10 | -4 | 32* | 2 | 0 | 40* | 50*
CCOC(=O)CCSc1nc(C)cc(C(F)(F)F)c1C#N | 3 | -2 | 25* | 11 | -3 | 33* | 44*
COC(=O)[C@@]12CCCCN1[C@H](c1ccc(-c3ccc(C(C)=O)cc3)cc1)[C@@H]1C(=O)N(C)C(=O)[C@@H]12 | 0 | 0 | 3 | 3 | 4 | x | x
Cn1c(SCC(=O)NCC2CCCO2)nnc1-c1cccc(NC(=O)c2ccccc2F)c1 (stereo not drawn) | 2 | 4 | 31* | 5 | 6 | 9 | 10
O=C1N/C(=C/c2ccc(N3CCOCC3)o2)C(=O)N1c1ccccc1 | -17 | 9 | 70* | -19 | -4 | 150* | 148*
Cc1ccc(-c2cc(-c3ccccc3)c(C#N)c(N)n2)o1 | -9 | 4 | 9 | -19 | -5 | x | x
